Measurements reported in ChEMBL document CHEMBL5543129, “Peptide Inhibitor Targeting the Extraterminal Domain in BRD4 Potently Suppresses Breast Cancer Both In Vitro and In Vivo” (J Med Chem, 2024).
The source made the active and inactive calls. The calls are words filed in the database; no cut-off is given here. Square brackets hold non-standard residues; d marks the D form. Peptide text beside a SMILES is read from it. Hyp = O=C(O)[C@@H]1C[C@@H](O)CN1; Ahx = NCCCCCC(=O)O

Assays:
[1] = test system: MCF7; assay: Inhibition of colony formation in human MCF7 cells at 10 uM incubated for 2 weeks by crystal violet staining based assay; assay type: functional, cell-based
In short: (§1)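 Cells are seeded at 1 × 10^3/well and treated with peptide (10 μM) for 2 weeks, alone or with JQ1 5 μM, iJMJD6 10 μM, ICI 2.5 μM, or tamoxifen 3 μM (tamoxifen-resistant lines). Colonies are stained with crystal violet, dissolved in 10% acetic acid, and read at 590 nm. Three biological repeats.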

[2] = test system: MCF7; assay: Downregulation of […] gene expression in human MCF7 cells at 10 uM incubated for 6 hrs by RT-qPCR analysis; assay type: functional, cell-based
In short: (§2)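 Cells treated with peptide (10 μM) for 6 h; c-Myc, N-myc and CCND1 mRNA measured by RT-qPCR. Three biological repeats.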

[3] = test system: MDA-MB-231; assay: Downregulation of c-Myc gene expression in human MDA-MB-231 cells at 10 uM incubated for 6 hrs by RT-qPCR analysis; assay type: functional, cell-based; in short: as §2
[4] = test system: MDA-MB-231; assay: Downregulation of […] gene expression in human MDA-MB-231 cells at 10 uM incubated for 6 hrs by RT-qPCR analysis; assay type: functional, cell-based; in short: as §2
[5] = test system: MDA-MB-231; assay: Downregulation of CCND1 gene expression in human MDA-MB-231 cells at 10 uM incubated for 6 hrs by RT-qPCR analysis; assay type: functional, cell-based; in short: as §2
[6] = Downregulation of BRD4 protein expression in human MDA-MB-231 cells assessed as fold change in remaining BRD4 level at 10 uM incubated for 24 hrs by immunoblotting analysis (reference value: 1); assay type: functional
In short: (§3)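 Cells treated with peptide (10 μM) for 24 h. Lysates in Tris/NaCl/EDTA/1% Triton X-100, run on 10% SDS-PAGE and immunoblotted with ECL detection. β-actin as loading control. Three repeats, quantified against untreated cells.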

[7] = Downregulation of JMJD6 protein expression in human MDA-MB-231 cells assessed as fold change in remaining JMJD6 level at 10 uM incubated for 24 hrs by immunoblotting analysis (reference value: 1); assay type: functional; in short: as §3
[8] = Downregulation of CCND1 protein expression in human MDA-MB-231 cells assessed as fold change in remaining CCND1 level at 10 uM incubated for 24 hrs by immunoblotting analysis (reference value: 1); assay type: functional; in short: as §3
[9] = test system: Mus musculus; assay: Downregulation of CCND1 mRNA expression in BALB/c mouse tumor xenografted with human MCF7 cells at 25 mg/kg, ip administered every 2 days by RT-qPCR analysis; assay type: functional, organism-based
[10] = test system: Mus musculus; assay: Downregulation of N-myc mRNA expression in BALB/c mouse tumor xenografted with human MDA-MB-231 cells at 25 mg/kg, ip administered every 2 days by RT-qPCR analysis; assay type: functional, organism-based
[11] = test system: MCF7; assay: Inhibition of cell migration in human MCF7 cells at 10 uM incubated for 24 hrs by inverted microscopic assay; assay type: functional, cell-based
In short: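 Cells are seeded at 5 × 10^5/well and scratched at 80–90% confluence. They are kept in serum-free medium with peptide (10 μM); partner agents are JQ1 5 μM, iJMJD6 10 μM, or ICI 2.5 μM. Wound area is imaged by inverted microscope at 0 and 12 or 24 h. Wound closure % = (A0−A1)/A0 × 100. Three biological repeats.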

[12] = Toxicity in BALB/c mouse xenografted with human MCF7 cells assessed as change in heart morphology at 12.5 mg/kg, ip administered every 2 days in presence of 50 mg/kg JQ1; assay type: organism-based; conditions: in vivo, 48 h
[13] = Toxicity in BALB/c mouse xenografted with human MCF7 cells assessed as change in lung morphology at 12.5 mg/kg, ip administered every 2 days in presence of 50 mg/kg JQ1; assay type: organism-based; conditions: in vivo, 48 h
[14] = Toxicity in BALB/c mouse xenografted with human MDA-MB-231 cells assessed as change in liver morphology at 12.5 mg/kg, ip administered every 2 days in presence of 50 mg/kg JQ1; assay type: organism-based; conditions: in vivo, 48 h
In short: (§4)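 Female BALB/c nude mice (4–6 weeks) carried sc MDA-MB-231 xenografts (5 × 10^6 cells) and were randomized at about 50 mm3. Peptide (12.5 mg/kg ip in saline) and JQ1 (50 mg/kg ip, DMSO/10% HPBCD 1:10) were given every 2 days, alone or combined. Body weight was recorded, and heart, liver, spleen, lung and kidney morphology and weight were assessed.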

[15] = Toxicity in BALB/c mouse xenografted with human MDA-MB-231 cells assessed as change in spleen weight at 12.5 mg/kg, ip administered every 2 days in presence of 50 mg/kg JQ1; assay type: organism-based; conditions: in vivo, 48 h; in short: as §4
[16] = test system: T47D; assay: Inhibition of colony formation in human T47D cells at 10 uM incubated for 2 weeks in presence of fulvestrant by crystal violet staining based assay; assay type: functional, cell-based; in short: as §1
[17] = test system: MCF7; assay: Antitumor activity against human MCF7 cells xenografted in BALB/c nude mouse assessed as reduction in tumor weight at 12.5 mg/kg, ip administered every 2 days in presence of 2.5 mg/kg fulvestrant; assay type: functional, organism-based
In short: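 MCF7 xenografts in female BALB/c nude mice on E2 (10^-2 M, every 2 days), randomised at ~50 mm3. Peptide 12.5 mg/kg ip every 2 days with fulvestrant 2.5 mg/kg sc (DMSO/corn oil 1:10) every 6 days. Caliper volume (1/2 × L × W²); tumours weighed at the end.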

[18] = test system: MCF7; assay: Antiproliferative activity against human MCF7 cells at 10 uM incubated for 1 week in presence of tamoxifen by CellTiter 96 Aqueous One Solution based assay; assay type: functional, cell-based; conditions: time 1.0 weeks
In short: (§5)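 Tamoxifen-resistant MCF7 or T47D cells treated with peptide (10 μM) or tamoxifen (3 μM), alone or combined. Viability read by MTS reagent, 1 h at 37 °C, A490.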

[19] = test system: MCF7; assay: Inhibition of colony formation in human MCF7 cells at 10 uM incubated for 2 weeks in presence of tamoxifen by crystal violet staining based assay; assay type: functional, cell-based; in short: as §1
[20] = test system: T47D; assay: Antiproliferative activity against human T47D cells at 10 uM incubated for 1 week in presence of tamoxifen by CellTiter 96 Aqueous One Solution based assay; assay type: functional, cell-based; conditions: time 1.0 weeks; in short: as §5
[21] = Downregulation of c-Myc protein expression in BALB/c mouse tumor xenografted with human MCF7 cells assessed as fold change in remaining c-Myc level at 25 mg/kg, ip administered every 2 days by immunoblotting analysis; assay type: functional
In short: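 Female BALB/c nude mice (4–6 weeks) carry subcutaneous MCF7 or MDA-MB-231 grafts (5 × 10^6 cells). MCF7 mice are brushed with E2 (10–2 M) every 2 days. Dosing starts at ~50 mm3: peptide in normal saline, ip every 2 days. Tumour lysates are immunoblotted with β-actin as loading control; repeated three times.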

[22] = Downregulation of CCND1 protein expression in BALB/c mouse tumor xenografted with human MCF7 cells assessed as fold change in remaining CCND1 level at 25 mg/kg, ip administered every 2 days by immunoblotting analysis; assay type: functional
In short: (§6)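 Tumours taken from xenograft mice dosed with peptide at 25 mg/kg ip every 2 days. […] Three repeats.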

[23] = Downregulation of N-myc protein expression in BALB/c mouse tumor xenografted with human MDA-MB-231 cells assessed as fold change in remaining N-myc level at 25 mg/kg, ip administered every 2 days by immunoblotting analysis; assay type: functional; in short: as §6

With `CC[C@H](C)[C@H](NC(=O)[C@H](Cc1ccc(O)cc1)NC(=O)[C@@H]1C[C@@H](O)CN1C(=O)[C@H](C)NC(=O)[C@@H](NC(=O)CCCCCNC(=O)[C@H](CCC(=O)O)NC(=O)CNC(=O)[C@H](CS)NC(=O)[C@H](CCCCN)NC(=O)[C@H](Cc1ccccc1)NC(=O)[C@H](CCCCN)NC(=O)[C@H](CCC(N)=O)NC(=O)[C@H](CC(N)=O)NC(=O)[C@H](CCCNC(=N)N)NC(=O)[C@H](CCCNC(=N)N)NC(=O)[C@H](CCCNC(=N)N)NC(=O)[C@H](CCCNC(=N)N)NC(=O)[C@H](CCC(N)=O)NC(=O)[C@H](CCCNC(=N)N)NC(=O)[C@H](CCCNC(=N)N)NC(=O)[C@H](CCCCN)NC(=O)[C@H](CCCCN)NC(=O)[C@H](CCCNC(=N)N)NC(=O)CNC(=O)[C@@H](N)Cc1ccc(O)cc1)[C@@H](C)CC)C(=O)O` (H-YGRKKRRQRRRRNQKFKCGE[Ahx]IA[Hyp]YI-OH) the inhibition [1] was “Active”, the Activity [2] was “Active” and the Activity [3] was “Active”. For the same compound, the Activity [4] was “Active”, the Activity [5] was “Active” and the “fold change (FC)” value [6] was 0.55. For the same compound, the “fold change (FC)” value [7] was 0.38, the “fold change (FC)” value [8] was 0.62 and the Activity [9] was “Active”. For the same compound, the Activity [10] was “Active”, the inhibition [11] was “Active” and the Activity [12] was “Non-Toxic”. The Activity [13] was “Non-Toxic”, the Activity [14] was “Non-Toxic” and the Activity [15] was “Non-Toxic”. The inhibition [16] was “Active”, the Activity [17] was “Active” and the Activity [18] was “Active”. The inhibition [19] was “Active”, the Activity [20] was “Active” and the “fold change (FC)” value [21] was 0.38. For the same compound, the “fold change (FC)” value [22] was 0.09 and the “fold change (FC)” value [23] was 0.13.

For H-YGRKKRRQRRRRNQKFKCGE-OH, the inhibition [1] was “Active”, the Activity [2] was “Active” and the Activity [3] was “Active”. The Activity [4] was “Active”, the Activity [5] was “Active” and the “fold change (FC)” value [6] was 1.06. The “fold change (FC)” value [7] was 1.04, the “fold change (FC)” value [8] was 0.67 and the Activity [9] was “Active”. The Activity [10] was “Active”, the inhibition [11] was “Active” and the Activity [12] was “Non-Toxic”. The Activity [13] was “Non-Toxic”, the Activity [14] was “Non-Toxic” and the Activity [15] was “Non-Toxic”. The inhibition [16] was “Active”, the Activity [17] was “Active” and the Activity [18] was “Active”. For the same compound, the inhibition [19] was “Active”, the Activity [20] was “Active” and the “fold change (FC)” value [21] was 0.27. The “fold change (FC)” value [22] was 0.11 and the “fold change (FC)” value [23] was 0.38.
